Experimental data reported in ChEMBL document CHEMBL1132144, “Synthesis of 9-O-substituted derivatives of 9-hydroxy-5, 6-dimethyl-6H-pyrido[4,3-b]carbazole-1-carboxylic acid (2-(dimethylamino)ethyl)amide and their 10- and 11-methyl analogues with improved antitumor activity” (J Med Chem, 1999).
Values joined by “and” are separate entries in the source; they are usually repeats but may differ in a detail not shown here. Equal entries are not always repeated.

Legend:
[1] = tested on: B16; experiment: Inhibition of murine B16 melanoma cell proliferation measured by the MTT assay; type: functional, cell-based; conditions: Mus musculus
How it was run: (§1)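 Murine L1210 leukemia and B16 melanoma cells were grown in RPMI 1640 with 10% fetal calf serum, 2 mM L-glutamine, penicillin/streptomycin and 10 mM HEPES (pH 7.4). Cells were exposed to nine serial drug dilutions in triplicate for about four doubling times (L1210 48 h, B16 96 h), then read by microculture tetrazolium (MTT) assay. IC50 is the concentration halving optical density versus untreated controls, averaged over ≥2 independent experiments.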

[2] = tested on: L1210; experiment: Inhibition of murine L1210 leukemia cell proliferation measured by the MTT assay; type: functional, cell-based; conditions: Mus musculus; how it was run: as §1
[3] = tested on: Mus musculus; experiment: Long-term survivors among 6 mice infected with P388 leukemia, scored on day 60 at 80 mg/kg dose; type: functional
How it was run: (§2)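 B6D2F1 mice in groups of 6–7 were inoculated ip on day 0 with 10^6 P388 cells. Dihydrochloride salts were dissolved in water and given iv on day 1 or on days 1, 5 and 9. Doses ranged from a low nontoxic dose to a toxic one. Long-term survivors were counted at day 60.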

[4] = tested on: Mus musculus; experiment: Percent median survival time of mice intraperitoneally injected with P388 leukemia was determined from tested at 80 mg/kg at day1,5,9 dose to that of control; type: functional; conditions: route intraperitoneal
How it was run: (§3)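 P388 leukemia in B6D2F1 mice (groups of 6–7), 10^6 cells inoculated ip on day 0. Dihydrochloride salts were dissolved in water and given iv on day 1 or on days 1, 5, 9. Three doses were tested, then five if active. %T/C = median survival treated/control × 100, reported at the optimal dose (no toxic death, weight loss <20%), from one or two representative experiments.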

[5] = tested on: Mus musculus; experiment: Percent median survival time of mice intraperitoneally injected with P388 leukemia was determined from tested at 160 mg/kg at day1 dose to that of control; type: functional; how it was run: as §3
[6] = tested on: Mus musculus; experiment: Long-term survivors among 6 mice infected with P388 leukemia, scored on day 60 at 160 mg/kg dose; type: functional; how it was run: as §2
[7] = tested on: Mus musculus; experiment: Percent median survival time of mice injected with B16 melanoma, at a intraperitoneal compound dose of 20 mg/kg
[8] = tested on: Mus musculus; experiment: Long-term survivors among 6 mice infected with P388 leukemia, scored on day 90 at 20 mg/kg dose; type: functional
[9] = tested on: Mus musculus; experiment: Long-term survivors among 6 mice infected with P388 leukemia, scored on day 60 at 40 mg/kg dose; type: functional; how it was run: as §2
[10] = tested on: Mus musculus; experiment: Percent median survival time of mice intraperitoneally injected with P388 leukemia was determined from tested at 40 mg/kg at day1,5,9 dose to that of control; type: functional; conditions: route intraperitoneal; how it was run: as §3
[11] = tested on: Mus musculus; experiment: Long-term survivors among 7 mice infected with P388 leukemia, scored on day 90 at 10 mg/kg dose; type: functional
[12] = tested on: Mus musculus; experiment: Percent median survival time of mice injected with B16 melanoma, at a intraperitoneal compound dose of 10 mg/kg
[13] = tested on: Mus musculus; experiment: Long-term survivors among 7 mice infected with B16 melanoma, scored on day 90 at 20 mg/kg dose on day 1; type: functional
[14] = tested on: Mus musculus; experiment: Long-term survivors among 7 mice infected with P388 leukemia, scored on day 60 at 20 mg/kg dose on day 1; type: functional
How it was run: (§4)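 B6D2F1 mice in groups of 6–7 received 10^6 P388 cells ip on day 0. Dihydrochloride salts dissolved in water were injected iv on day 1 or on days 1, 5 and 9, at three doses and then five. Read-outs were % T/C (median survival treated/control × 100) and long-term survivors on day 60, both at the optimal dose (no toxic death, weight loss <20%).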

[15] = tested on: Mus musculus; experiment: Percent median survival time of mice injected with P388 leukemia, at a subcutaneous compound dose of 10 mg/kg; type: functional
[16] = tested on: Mus musculus; experiment: Percent median survival time of mice injected with P388 leukemia, at a subcutaneous compound dose of 20 mg/kg; type: functional
[17] = tested on: Mus musculus; experiment: Percent median survival time of mice injected with B16 melanoma, at a intraperitoneal compound dose of 5 mg/kg
[18] = tested on: Mus musculus; experiment: Long-term survivors among 7 mice infected with B16 melanoma, scored on day 90 at 10 mg/kg dose on day 1; type: functional
[19] = tested on: Mus musculus; experiment: Long-term survivors among 7 mice infected with P388 leukemia, scored on day 60 at 10 mg/kg dose on day 1; type: functional; how it was run: as §4
[20] = tested on: Mus musculus; experiment: Percent median survival time of mice injected with P388 leukemia, at a intravenous compound dose of 5 mg/kg
[21] = tested on: Mus musculus; experiment: Percent median survival time of mice injected with B16 melanoma, at a intraperitoneal compound dose of 40 mg/kg
[22] = tested on: Mus musculus; experiment: Long-term survivors among 7 mice infected with B16 melanoma, scored on day 90 at 160 mg/kg dose on day 1; type: functional
[23] = tested on: Mus musculus; experiment: Long-term survivors among 7 mice infected with P388 leukemia, scored on day 60 at 160 mg/kg dose on day 1; type: functional; how it was run: as §4
[24] = tested on: Mus musculus; experiment: Percent median survival time of mice injected with P388 leukemia, at a subcutaneous compound dose of 160 mg/kg; type: functional
[25] = tested on: Mus musculus; experiment: Percent median survival time of mice injected with P388 leukemia, at a intravenous compound dose of 80 mg/kg
[26] = tested on: Mus musculus; experiment: Long-term survivors among 7 mice infected with B16 melanoma, scored on day 90 at 40 mg/kg dose on day 1; type: functional
[27] = tested on: Mus musculus; experiment: Long-term survivors among 7 mice infected with P388 leukemia, scored on day 60 at 40 mg/kg dose on day 1; type: functional; how it was run: as §4
[28] = tested on: Mus musculus; experiment: Percent median survival time of mice injected with P388 leukemia, at a intravenous compound dose of 40 mg/kg

Cc1c2ccnc(C(=O)NCCN(C)C)c2cc2c3cc(OC(=O)N4CCN(C)CC4)ccc3n(C)c12
IC50 [1]: 2470 nM | IC50 [2]: 1300 nM | LTS [3]: 0 | T/C [4]: 134% | T/C [5]: 146% | LTS [6]: 0 | T/C [7]: 159%

Cc1c2ccnc(C(=O)NCCN(C)C)c2cc2c3cc(OS(C)(=O)=O)ccc3n(C)c12
IC50 [1]: 782 nM | IC50 [2]: 868 nM | LTS [8]: 0 | LTS [9]: 0 | T/C [5]: 96% | T/C [10]: 106% | LTS [6]: 0 | T/C [7]: 142%

Cc1c2ccnc(C(=O)NCCN(C)C)c2cc2c3cc(OP(=O)(O)O)ccc3n(C)c12
IC50 [1]: 4.1 nM | IC50 [2]: 50.5 nM | LTS [11]: 0 | LTS [9]: 1 | T/C [5]: 239% | T/C [10]: 405% | LTS [6]: 1 | T/C [12]: 171%

COC(=O)CCCC(=O)Oc1ccc2c(c1)c1cc3c(C(=O)NCCN(C)C)nccc3c(C)c1n2C
IC50 [1]: 7.1 nM | IC50 [2]: 5.4 nM | LTS [13]: 0 | LTS [14]: 0 | T/C [15]: 158% | T/C [16]: 145% | T/C [17]: 144%

CCCCCCCCCCCCN(C)C(=O)Oc1ccc2c(c1)c1cc3c(C(=O)NCCN(C)C)nccc3c(C)c1n2C
IC50 [1]: 3260 nM | IC50 [2]: 2870 nM | LTS [18]: 0 | LTS [19]: 0 | T/C [15]: 103% | T/C [20]: 100% | T/C [21]: 115%

Cc1c2ccnc(C(=O)NCCN(C)C)c2cc2c3cc(OC(=O)CCCCCCC(=O)O)ccc3n(C)c12
IC50 [1]: 3.1 nM | IC50 [2]: 53.2 nM | LTS [22]: 0 | LTS [23]: 0 | T/C [24]: 287% | T/C [25]: >645%

CCOC(=O)CCNC(=O)Oc1ccc2c(c1)c1cc3c(C(=O)NCCN(C)C)nccc3c(C)c1n2C
IC50 [1]: 5.7 nM | IC50 [2]: 16.4 nM | LTS [26]: 0 | LTS [27]: 0 | T/C [16]: 95% | T/C [28]: 97% | T/C [12]: 115%

Cc1c2ccnc(C(=O)NCCN(C)C)c2cc2c3cc(OC(=O)CCCCC4CCSS4)ccc3n(C)c12 (stereo not drawn)
IC50 [1]: 14 nM | IC50 [2]: 118 nM | LTS [18]: 0 | LTS [19]: 0 | T/C ([15]; 10 mg/kg): 118% and 129% | T/C [17]: 140%

Cc1c2ccnc(C(=O)NCCN(C)C)c2cc2c3cc(OC(=O)CCCCC(=O)OCc4ccccc4)ccc3n(C)c12
IC50 [1]: 58.4 nM | IC50 [2]: 109 nM | LTS [13]: 0 | LTS [14]: 0 | T/C [15]: 128% | T/C [16]: 124% | T/C [21]: 102%
